# From ChEMBL document CHEMBL3763097, “Synthesis and biological evaluation of 5,10-dihydro-11H-dibenzo[b,e][1,4]diazepin-11-one structural derivatives as anti-cancer and apoptosis inducing agents” (Eur J Med Chem, 2016)
# Key:
# A549 [1] = experiment: Cell cycle arrest in human A549 cells assessed as accumulation at G2/M phase at 0.5 uM after 24 to 48 hrs by propidium iodide staining based flow cytometry (reference value: 22.3 to 31%); type: functional
# Procedure, shortened: (§1)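 Cells were seeded at 1×10^6 per well and treated 24 h later with 0.5, 1 or 2 µM compound; DMSO-treated cells served as control. Methods give harvest at 48 h (floating plus trypsinised cells); the figure legend says 24 h. Cells were fixed in 70% ethanol for 30 min at 4 °C and stained with PI, Triton X-100 and RNase A for 15 min in the dark. 10000 events were counted by flow cytometry.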
# MDA-MB-231 [2] = experiment: Cell cycle arrest in human MDA-MB-231 cells assessed as accumulation at G0/G1 phase at 2 uM after 24 to 48 hrs by propidium iodide staining based flow cytometry (reference value: 74.4%); type: functional; procedure, shortened: as §1
# A549 [3] = experiment: Induction of apoptosis in human A549 cells assessed as viable cells at 2 uM after 24 hrs by Annexin V-FITC/PI dual staining based flow cytometry (reference value: 85%); type: functional; conditions: A549, 24 h, read-out: Activity
# MDA-MB-231 [4] = experiment: Cell cycle arrest in human MDA-MB-231 cells assessed as accumulation at S phase at 1 uM after 24 to 48 hrs by propidium iodide staining based flow cytometry (reference value: 4.6%); type: functional; procedure, shortened: as §1
# MDA-MB-231 (human) = experiment: Induction of apoptosis in human MDA-MB-231 cells assessed as late apoptotic cells at 2 uM after 24 hrs by Annexin V-FITC/PI dual staining based flow cytometry (reference value: 4.5%)
# A549 [5] = experiment: Cytotoxicity against human A549 cells assessed as growth inhibition after 72 hrs by MTT assay; type: functional, cell-based; conditions: A549, 72 h
# Procedure, shortened: (§2)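 Cells in RPMI 1640 (PC-3, A549, MDA-MB-231) or DMEM (U87MG, MCF-7) with 10% FBS, passages 4-10, were seeded at 3000-5000 per well and left 24 h. Compounds in DMSO/medium were added for 72 h; DMSO served as control. MTT (5 mg/mL) was added for 4 h and formazan dissolved in DMSO. Absorbance was read at 570 nm minus 630 nm. % inhibition was taken versus DMSO, with IC50 by probit; mean ± SD of three experiments in triplicate.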
# A549 [6] = experiment: Cell cycle arrest in human A549 cells assessed as accumulation at S phase at 0.5 uM after 24 to 48 hrs by propidium iodide staining based flow cytometry (reference value: 18.3%); type: functional; procedure, shortened: as §1
# A549 [7] = experiment: Induction of apoptosis in human A549 cells assessed as necrotic cells at 0.5 uM after 24 hrs by Annexin V-FITC/PI dual staining based flow cytometry (reference value: 5.2%); type: functional
# MDA-MB-231 [8] = experiment: Induction of apoptosis in human MDA-MB-231 cells assessed as viable cells at 2 uM after 24 hrs by Annexin V-FITC/PI dual staining based flow cytometry (reference value: 91%); type: functional; conditions: MDA-MB-231, 24 h, read-out: Activity
# A549 [9] = experiment: Induction of apoptosis in human A549 cells assessed as early apoptotic cells at 1 uM after 24 hrs by Annexin V-FITC/PI dual staining based flow cytometry (reference value: 5.3%); type: functional
# MDA-MB-231 [10] = experiment: Cell cycle arrest in human MDA-MB-231 cells assessed as accumulation at G2/M phase after 24 to 48 hrs by propidium iodide staining based flow cytometry; type: functional; procedure, shortened: as §1
# A549 (human) = experiment: Induction of apoptosis in human A549 cells assessed as early apoptotic cells at 2 uM after 24 hrs by Annexin V-FITC/PI dual staining based flow cytometry (reference value: 0.3%)
# A549 [11] = experiment: Disruption of mitochondrial membrane potential in human A549 cells at 0.5 to 2 uM after 48 hrs by Rhodamine-123 staining based spectrofluorometry; type: functional
# Procedure, shortened: (§3)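 Cells were seeded at 5×10^5 cells/mL overnight and treated with 0.5, 1 and 2 µM compound; the methods say 24 h and the results text says 48 h. Trypsinised cells were washed and stained with rhodamine-123 (2 µM in PBS) for 30 min at room temperature in the dark, washed and read by spectrofluorometer. Data are mean ± SD of three independent experiments.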
# MDA-MB-231 [12] = experiment: Induction of apoptosis in human MDA-MB-231 cells assessed as late apoptotic cells at 1 uM after 24 hrs by Annexin V-FITC/PI dual staining based flow cytometry (reference value: 6.2%); type: functional
# [13] = Cytotoxicity against human PC3 cells assessed as growth inhibition after 72 hrs by MTT assay; type: functional, cell-based; conditions: PC-3, 72 h; procedure, shortened: as §2
# A549 [14] = experiment: Cell cycle arrest in human A549 cells assessed as accumulation at G0/G1 phase at 2 uM after 24 to 48 hrs by propidium iodide staining based flow cytometry (reference value: 49.1%); type: functional; procedure, shortened: as §1
# A549 [15] = experiment: Cell cycle arrest in human A549 cells assessed as accumulation at G2/M phase at 1 uM after 24 to 48 hrs by propidium iodide staining based flow cytometry (reference value: 22.3 to 31%); type: functional; procedure, shortened: as §1
# MDA-MB-231 [16] = experiment: Induction of apoptosis in human MDA-MB-231 cells assessed as viable cells at 0.5 uM after 24 hrs by Annexin V-FITC/PI dual staining based flow cytometry (reference value: 91%); type: functional; conditions: MDA-MB-231, 24 h, read-out: Activity
# A549 [17] = experiment: Induction of apoptosis in human A549 cells assessed as late apoptotic cells at 0.5 uM after 24 hrs by Annexin V-FITC/PI dual staining based flow cytometry (reference value: 4.5%); type: functional
# A549 [18] = experiment: Cell cycle arrest in human A549 cells assessed as accumulation at S phase at 1 uM after 24 to 48 hrs by propidium iodide staining based flow cytometry (reference value: 18.3%); type: functional; procedure, shortened: as §1
# A549 [19] = experiment: Cell cycle arrest in human A549 cells assessed as accumulation at S phase at 2 uM after 24 to 48 hrs by propidium iodide staining based flow cytometry (reference value: 18.3%); type: functional; procedure, shortened: as §1
# MDA-MB-231 [20] = experiment: Cell cycle arrest in human MDA-MB-231 cells assessed as accumulation at S phase at 0.5 uM after 24 to 48 hrs by propidium iodide staining based flow cytometry (reference value: 4.6%); type: functional; procedure, shortened: as §1
# A549 [21] = experiment: Induction of apoptosis in human A549 cells assessed as viable cells at 1 uM after 24 hrs by Annexin V-FITC/PI dual staining based flow cytometry (reference value: 85%); type: functional; conditions: A549, 24 h, read-out: Activity
# MDA-MB-231 [22] = experiment: Cell cycle arrest in human MDA-MB-231 cells assessed as accumulation at G2/M phase at 1 uM after 24 to 48 hrs by propidium iodide staining based flow cytometry (reference value: 20.2%); type: functional; procedure, shortened: as §1
# MDA-MB-231 [23] = experiment: Cell cycle arrest in human MDA-MB-231 cells assessed as accumulation at S phase at 2 uM after 24 to 48 hrs by propidium iodide staining based flow cytometry (reference value: 4.6%); type: functional; procedure, shortened: as §1
# MDA-MB-231 [24] = experiment: Induction of apoptosis in human MDA-MB-231 cells assessed as necrotic cells at 2 uM after 24 hrs by Annexin V-FITC/PI dual staining based flow cytometry (reference value: 1.9%); type: functional
# MDA-MB-231 [25] = experiment: Induction of apoptosis in human MDA-MB-231 cells assessed as early apoptotic cells at 1 uM after 24 hrs by Annexin V-FITC/PI dual staining based flow cytometry (reference value: 0.3%); type: functional
# A549 [26] = experiment: Disruption of mitochondrial membrane potential in human A549 cells after 48 hrs by Rhodamine-123 staining based spectrofluorometry; type: functional, cell-based; procedure, shortened: as §3
compound,measurement,setting,value
O=C1c2ccccc2Nc2ccccc2N1Cc1cn(Cc2ccccc2)nn1,Activity,A549 [1],36.6%
same,Activity,MDA-MB-231 [2],33.3%
same,viability at 2 µM,A549 [3],63.8%
same,Activity,MDA-MB-231 [4],6.7%
same,Activity,MDA-MB-231 (human),17%
same,IC50,A549 [5],710 nM
same,Activity,A549 [6],19.5%
same,Activity,A549 [7],2.5%
same,viability at 2 µM,MDA-MB-231 [8],62%
same,Activity,A549 [9],14.5%
same,Activity,MDA-MB-231 [10],Dose-dependent effect
same,Activity,A549 (human),19.3%
same,Activity,A549 [11],15%
same,Activity,MDA-MB-231 [12],11.5%
same,IC50,[13],4210 nM
same,Activity,A549 [14],34.7%
same,Activity,A549 [15],43.6%
same,viability at 0.5 µM,MDA-MB-231 [16],70%
same,Activity,A549 [17],12.7%
same,Activity,A549 [18],15.3%
same,Activity,A549 [19],13.8%
same,Activity,MDA-MB-231 [20],1.2%
same,viability at 1 µM,A549 [21],72%
same,Activity,MDA-MB-231 [22],33.6%
same,Activity,MDA-MB-231 [23],5.5%
same,Activity,MDA-MB-231 [24],2.5%
same,Activity,MDA-MB-231 [25],14.2%
same,Activity,A549 [26],Dose-dependent effect
